Assay results: ChEMBL document CHEMBL1629506, “Design, synthesis and structure-activity relationship study of novel pyrazole-based heterocycles as potential antitumor agents” (Eur J Med Chem, 2010)

What was measured:
[1] = Acute toxicity in mouse after 24 hrs; format: organism-based; details: in vivo
Summary of the method: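 Adult mice of both sexes, acclimatized 1 week (12 h light/dark, 21–23 °C), fasted 12 h before dosing. 30 mice in 6 groups of 5 each got a single oral gavage dose, at different dose levels, of a fine-powder aqueous suspension. LD50 was determined, with values as group means of five mice.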

SK-OV-3 = test: Growth inhibition of human SKOV3 cells after 48 hrs by sulforhodamine B assay; format: functional; details: SK-OV-3, 48 h
Summary of the method: (§1)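 Cells were plated at 5000–40,000 cells/well, depending on doubling time, and preincubated 24 h at 37 °C in 5% CO2. Time-zero plates were TCA-fixed at drug addition. Compounds were dissolved in DMSO and tested at five concentrations (10-fold or ½-log dilutions) for 48 h. Cells were fixed with cold TCA, stained with 0.4% sulforhodamine B and read at 515 nm. GI50 was taken as the concentration giving 50% growth.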

OVCAR-8 = test: Growth inhibition of human OVCAR8 cells after 48 hrs by sulforhodamine B assay; format: functional; details: OVCAR-8, 48 h; summary of the method: as §1
T47D = test: Growth inhibition of human T47D cells after 48 hrs by sulforhodamine B assay; format: functional; summary of the method: as §1
BT-549 = test: Growth inhibition of human BT549 cells after 48 hrs by sulforhodamine B assay; format: functional; details: BT-549, 48 h; summary of the method: as §1
MCF7 = test: Growth inhibition of human MCF7 cells after 48 hrs by sulforhodamine B assay; format: functional; details: MCF7, 48 h; summary of the method: as §1
Rattus norvegicus [2] = test: Antiestrogenic activity in Sprague-Dawley rat assessed as reduction in estradiol induced uterine weight upto 0.06 ug, po after 8 days; format: functional; parameters: scale not given: the % may be the effect or the level left
Summary of the method: (§2)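 Immature ovariectomized female Sprague-Dawley rats (~55 g), groups of 12. Estradiol 0.03–0.05 given s.c. daily for 7 days, with test compound or letrozole reference at various doses up to 0.06 per animal, given orally in 0.5% carboxymethylcellulose. Controls received estradiol alone. Uterine weights were taken on day 8 and group means expressed as % reduction versus estradiol-only controls. Potency was taken relative to letrozole.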

NCI/ADR-RES = test: Growth inhibition of human NCI/ADR-RES cells after 48 hrs by sulforhodamine B assay; format: functional; summary of the method: as §1
OVCAR-5 = test: Growth inhibition of human OVCAR5 cells after 48 hrs by sulforhodamine B assay; format: functional; details: OVCAR-5, 48 h; summary of the method: as §1
IGROV-1 = test: Growth inhibition of human IGROV1 cells after 48 hrs by sulforhodamine B assay; format: functional; details: IGROV-1, 48 h; summary of the method: as §1
MDA-N = test: Growth inhibition of human MDA-N cells after 48 hrs by sulforhodamine B assay; format: functional; summary of the method: as §1
[3] = Growth inhibition of human Hs 578T cells after 48 hrs by sulforhodamine B assay; format: functional; summary of the method: as §1
OVCAR-4 = test: Growth inhibition of human OVCAR4 cells after 48 hrs by sulforhodamine B assay; format: functional; details: OVCAR-4, 48 h; summary of the method: as §1
MDA-MB-435 = test: Growth inhibition of human MDA-MB-435 cells after 48 hrs by sulforhodamine B assay; format: functional; details: MDA-MB-435, 48 h; summary of the method: as §1
MDA-MB-231 = test: Growth inhibition of human MDA-MB-231cells after 48 hrs by sulforhodamine B assay; format: functional; details: MDA-MB-231, 48 h; summary of the method: as §1
OVCAR-3 = test: Growth inhibition of human OVCAR3 cells after 48 hrs by sulforhodamine B assay; format: functional; details: OVCAR-3, 48 h; summary of the method: as §1
Rattus norvegicus [4] = test: Antiestrogenic activity in Sprague-Dawley rat assessed as reduction in estradiol induced uterine weight 0.06 ug, po after 8 days relative to letrozole; format: functional; summary of the method: as §2

Row | Compound | LD50 at 24 h [1] | GI50 (SK-OV-3) | GI50 (OVCAR-8) | GI50 (T47D) | GI50 (BT-549) | GI50 (MCF7) | Activity (Rattus norvegicus [2]) | GI50 (NCI/ADR-RES) | GI50 (OVCAR-5) | GI50 (IGROV-1) | GI50 (MDA-N) | GI50 [3] | GI50 (OVCAR-4) | GI50 (MDA-MB-435) | GI50 (MDA-MB-231) | GI50 (OVCAR-3) | potency ratio vs letrozole (Rattus norvegicus [4])
1 | N#Cc1c(-c2nnc(O)c3nn(-c4ccccc4)cc23)nn(-c2ccccc2)c1-c1ccccc1 | 114 mg/kg | 36.8 µM | 61.5 µM | 2.95 µM | 44.8 µM | > 100 µM | 32.86% | 2.76 µM | 61.8 µM | 92.2 µM | 13.8 µM | 46.8 µM | 26.4 µM | 21.8 µM | 6.21 µM | > 100 µM | 1.51
2 | N#Cc1c(-c2nnc(O)c3nn(-c4ccc(Cl)cc4)cc23)nn(-c2ccccc2)c1-c1ccccc1 | 322 mg/kg | 30.8 µM | 3.23 µM | > 100 µM | > 100 µM | > 100 µM | 23.76% | > 100 µM | 32.8 µM | 91.3 µM | > 100 µM | > 100 µM | 4.38 µM | > 100 µM | > 100 µM | 33.4 µM | 1.09
3 | N#Cc1c(C(=O)c2cn(-c3ccc(Cl)cc3)nc2C(=O)Nc2ccccc2)nn(-c2ccccc2)c1-c1ccccc1 | 101 mg/kg | 9.42 µM | > 100 µM | 33 µM | 11.8 µM | > 100 µM | 34.87% | > 100 µM | > 100 µM | 99.5 µM | > 100 µM | 8.84 µM | 28.4 µM | 2.03 µM | > 100 µM | 23.8 µM | 1.61
4 | Cc1ccc(-n2cc(C(=O)c3nn(-c4ccccc4)c(-c4ccccc4)c3C#N)c(C(=O)Nc3ccccc3)n2)cc1 | 122 mg/kg | 9.42 µM | 9.52 µM | 30.8 µM | > 100 µM | 34.4 µM | 34.65% | 2.48 µM | 9.72 µM | 16.6 µM | 5.49 µM | 63.2 µM | 7.56 µM | 2.23 µM | 6.27 µM | 7.66 µM | 1.6
5 | N#Cc1c(C(=O)c2cn(-c3ccccc3)nc2-c2ccccc2)nn(-c2ccccc2)c1-c1ccccc1 | 122 mg/kg | > 100 µM | 9.83 µM | 28 µM | 1.12 µM | 33.3 µM | 23.54% | 98 µM | 6.23 µM | > 100 µM | 3.36 µM | > 100 µM | 5.49 µM | 61 µM | 49.8 µM | 4.94 µM | 1.08
6 | Cc1ccc(-n2cc(C(=O)c3nn(-c4ccccc4)c(-c4ccccc4)c3C#N)c(C(=O)c3nn(-c4ccccc4)c(-c4ccccc4)c3C#N)n2)cc1 | 211 mg/kg | 38.8 µM | 20.3 µM | 25.7 µM | 2.47 µM | 0.061 µM | 32.43% | > 100 µM | 36.8 µM | 0.022 µM | 26.8 µM | 37.4 µM | 30.4 µM | > 100 µM | > 100 µM | 99.8 µM | 1.49
7 | N#Cc1c(-c2nnc(-c3nn(-c4ccccc4)c(-c4ccccc4)c3C#N)c3nn(-c4ccccc4)cc23)nn(-c2ccccc2)c1-c1ccccc1 | 222 mg/kg | 5.72 µM | 9.82 µM | 81 µM | 11.8 µM | 17.8 µM | 34.87% | 24.5 µM | 9.12 µM | 13.3 µM | > 100 µM | 94.4 µM | 7.46 µM | > 100 µM | 52.4 µM | 7.26 µM | 1.61
8 | N#Cc1c(-c2nnc(-c3nn(-c4ccccc4)c(-c4ccccc4)c3C#N)c3nn(-c4ccc(Cl)cc4)cc23)nn(-c2ccccc2)c1-c1ccccc1 | 112 mg/kg | 36.8 µM | 61.8 µM | 16 µM | 1.02 µM | 9.42 µM | 43.41% | 7.46 µM | > 100 µM | 98 µM | 2.26 µM | 9.72 µM | 43.8 µM | 9.2 µM | 7.9 µM | 95.8 µM | 2
